# Calls of active or inactive are those of the source. The rule behind the calls is not given here.
# Experiments:
# MDA-MB-361 [1] = test: Cytotoxicity against human MDA-MB-361 cells over expressing HER2 assessed as reduction in cell viability after 72 hrs by sulforhodamine B assay; type: functional, cell-based; settings: MDA-MB-361, 72 h
# Outline: (§1)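 Cells seeded and grown 24 h, then exposed to 0.1% DMSO vehicle or 0.3125-20 μM compound for 72 h. Fixed with ice-cold 50% TCA (1 h, 4 °C), stained with 0.4% SRB 30 min at room temperature, dye solubilized in 10 mM tris base pH 10.5, OD read at 560 nm. Survival fraction = OD treated/OD vehicle; IC50 from triplicates of at least two independent experiments, mean ± SD.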
# A-431 = test: Cytotoxicity against human A431 cells over expressing EGFR assessed as reduction in cell viability after 72 hrs by sulforhodamine B assay; type: functional, cell-based; settings: A-431, 72 h; outline: as §1
# SK-BR-3 = test: Cytotoxicity against human SKBR3 cells over expressing HER2 assessed as reduction in cell viability after 72 hrs by sulforhodamine B assay; type: functional, cell-based; settings: SK-BR-3, 72 h; outline: as §1
# [2] = biological target: T1, Epidermal growth factor receptor (Homo sapiens, UniProt P00533); test: Inhibition of EGF-induced EGFR signalling in EGFR over-expressing human A431 cells assessed as reduction in AKT phosphorylation at S473 residue at 5 to 20 uM pretreated for 3 hrs followed by EGF-stimulation and measured after 10 mins by Western blot analysis
# Outline: (§2)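 Overnight serum-starved A431 cells given indicated concentrations for 3 h, then 50 ng/ml EGF for 10 min. HEPES-buffer lysates resolved on 12% SDS-PAGE, transferred to nitrocellulose, blocked in 5% milk/TBST, probed with primary and HRP secondary antibodies, chemiluminescence read-out.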
# [3] = biological target: T1, Epidermal growth factor receptor; test: Inhibition of EGF-induced EGFR signalling in EGFR over-expressing human A431 cells assessed as reduction in p70S6K phosphorylation at T389 residue at 5 to 20 uM pretreated for 3 hrs followed by EGF-stimulation and measured after 10 mins by Western blot analysis; outline: as §2
# NCI-H1975 [4] = test: Cytotoxicity against human NCI-H1975 cells harboring EGFR T790M mutant assessed as reduction in cell viability after 72 hrs by sulforhodamine B assay; type: functional, cell-based; settings: NCI-H1975, 72 h; outline: as §1
# [5] = biological target: T1, Epidermal growth factor receptor; test: Inhibition of EGF-induced EGFR signalling in EGFR over-expressing human A431 cells assessed as reduction in ribosomal S6 phosphorylation at S235/236 residue at 5 to 20 uM pretreated for 3 hrs followed by EGF-stimulation and measured after 10 mins by Western blot analysis; outline: as §2
# [6] = biological target: T1, Epidermal growth factor receptor; test: Inhibition of EGF-induced EGFR phosphorylation at Y1068 residues in EGFR over-expressing human A431 cells pretreated for 3 hrs followed by EGF-stimulation and measured after 10 mins by Western blot analysis; outline: as §2
# [7] = biological target: T1, Epidermal growth factor receptor; test: Inhibition of recombinant human C-terminal His-tagged/N-terminal GST-tagged EGFR (668 to 1210 residues) expressed in baculovirus infected Sf9 cells using Poly-(Glu, Tyr) as substrate measured after 45 minutes by Kinase-Glo luminescent assay
# [8] = biological target: T2, Receptor tyrosine-protein kinase erbB-2 (Homo sapiens, UniProt P04626); test: Inhibition of recombinant human N-terminal GST-tagged HER2 (679 to 1255 residues) expressed in baculovirus infected Sf9 cells using Poly-(Glu, Tyr) as substrate measured after 45 minutes by Kinase-Glo luminescent assay
# [9] = biological target: T2, Receptor tyrosine-protein kinase erbB-2; test: Inhibition of HER2 signalling in HER2 over-expressing human SKBR3 cells assessed as reduction in AKT phosphorylation at S473 residue at 2.5 to 10 uM after 72 hrs by Western blot analysis
# Outline: (§3)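 SKBr3 cells (DMEM, 10% FBS) treated 72 h at indicated concentrations. HEPES-buffer lysates on 12% SDS-PAGE, nitrocellulose transfer, 5% milk/TBST block, immunoblotted for AKT/mTOR/S6 with HRP secondary and chemiluminescence; β-actin loading control.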
# [10] = biological target: T2, Receptor tyrosine-protein kinase erbB-2; test: Inhibition of HER2 signalling in HER2 over-expressing human SKBR3 cells assessed as reduction in mTOR phosphorylation at S2448 residue at 2.5 to 10 uM after 72 hrs by Western blot analysis; outline: as §3
# [11] = biological target: T2, Receptor tyrosine-protein kinase erbB-2; test: Inhibition of HER2 signalling in HER2 over-expressing human SKBR3 cells assessed as reduction in S6 phosphorylation at S235/236 residue at 2.5 to 10 uM after 72 hrs by Western blot analysis; outline: as §3
# [12] = tested on: Epidermal growth factor receptor (Homo sapiens), P00533 [T790M]; test: Inhibition of EGFR T790M mutant in human NCI-H1975 cells assessed as reduction in p70S6K phosphorylation at T389 residue after 72 hrs by Western blot analysis; type: cell-based
# Outline: (§4)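 Unstimulated NCI-H1975 cells exposed to indicated concentrations for 72 h. Lysates in HEPES buffer run on 12% SDS-PAGE, blotted to nitrocellulose and probed for AKT/S6K/S6 signalling with chemiluminescent detection; β-actin loading control.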
# [13] = tested on: Epidermal growth factor receptor (Homo sapiens), P00533 [T790M]; test: Inhibition of EGFR T790M mutant in human NCI-H1975 cells assessed as reduction in ribosomal S6 phosphorylation at S235/236 residue after 72 hrs by Western blot analysis; type: cell-based; outline: as §4
# [14] = tested on: Epidermal growth factor receptor (Homo sapiens), P00533 [T790M]; test: Inhibition of EGF-induced EGFR T790M mutant in human NCI-H1975 cells assessed as reduction in AKT phosphorylation at S473 residue at 2.5 to 10 uM pretreated for 2.5 hrs followed by EGF-stimulation and measured after 10 mins by Western blot analysis; type: cell-based
# Outline: (§5)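 Serum-starved overnight NCI-H1975 cells preincubated 2.5 h with compound, then stimulated with 50 ng/ml EGF for 10 min. Lysed in HEPES buffer, protein quantified, 12% SDS-PAGE, nitrocellulose transfer, milk blocking, HRP secondary, chemiluminescent detection.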
# [15] = tested on: Epidermal growth factor receptor (Homo sapiens), P00533 [T790M]; test: Inhibition of EGFR T790M mutant in human NCI-H1975 cells assessed as reduction in AKT phosphorylation at S473 residue after 72 hrs by Western blot analysis; type: cell-based; outline: as §4
# [16] = biological target: T1, Epidermal growth factor receptor; test: Inhibition of EGF-induced EGFR signalling in EGFR over-expressing human A431 cells assessed as reduction in ribosomal S6 phosphorylation at S235/236 residue at 2.5 to 10 uM pretreated for 3 hrs followed by EGF-stimulation and measured after 10 mins by Western blot analysis; outline: as §2
# [17] = tested on: Epidermal growth factor receptor (Homo sapiens), P00533 [T790M]; test: Inhibition of EGF-induced EGFR T790M mutant in human NCI-H1975 cells assessed as reduction in p70S6K phosphorylation at T389 residue at 2.5 to 10 uM pretreated for 2.5 hrs followed by EGF-stimulation and measured after 10 mins by Western blot analysis; type: cell-based; outline: as §5
# NCI-H1975 [18] = test: Induction of apoptosis in human NCI-H1975 cells harboring EGFR T790M mutant assessed as increase in apoptotic cells at 2.5 to 10 uM after 72 hrs by Annexin-V-FITC/propidium iodide staining based flow cytometry; type: functional, cell-based
# [19] = biological target: T1, Epidermal growth factor receptor; test: Inhibition of EGF-induced EGFR signalling in EGFR over-expressing human A431 cells assessed as reduction in AKT phosphorylation at S473 residue at 2.5 to 10 uM pretreated for 3 hrs followed by EGF-stimulation and measured after 10 mins by Western blot analysis; outline: as §2
# [20] = tested on: Epidermal growth factor receptor (Homo sapiens), P00533 [T790M]; test: Inhibition of EGF-induced EGFR T790M mutant in human NCI-H1975 cells assessed as reduction in ribosomal S6 phosphorylation at S235/236 residue at 2.5 to 10 uM pretreated for 2.5 hrs followed by EGF-stimulation and measured after 10 mins by Western blot analysis; type: cell-based; outline: as §5
# [21] = tested on: Epidermal growth factor receptor (Homo sapiens), P00533 [T790M]; test: Inhibition of EGF-induced EGFR T790M mutant phosphorylation in human NCI-H1975 cells at 2.5 to 10 uM pretreated for 2.5 hrs followed by EGF-stimulation and measured after 10 mins by Western blot analysis; type: cell-based; outline: as §5
# [22] = biological target: T1, Epidermal growth factor receptor; test: Inhibition of EGF-induced EGFR signalling in EGFR over-expressing human A431 cells assessed as reduction in p70S6K phosphorylation at T389 residue at 2.5 to 10 uM pretreated for 3 hrs followed by EGF-stimulation and measured after 10 mins by Western blot analysis; outline: as §2
# MDA-MB-361 [23] = test: Induction of apoptosis in human MDA-MB-361 cells after 24 hrs by Annexin-V-FITC/propidium iodide staining based flow cytometry; type: functional, cell-based
# NCI-H1975 [24] = test: Induction of apoptosis in human NCI-H1975 cells harboring EGFR T790M mutant assessed as increase in necrotic cells at 2.5 to 10 uM after 72 hrs by Annexin-V-FITC/propidium iodide staining based flow cytometry; type: functional, cell-based
# Outline: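 NCI-H1975 cells grown in RPMI-1640 with 2 mM L-glutamine and 10% FBS, exposed 72 h to indicated concentrations. Harvested, ethanol-fixed on ice, PI-stained overnight at 4 °C. Flow cytometry on 20 000 cells/sample gave percent live, early apoptotic and late apoptotic/necrotic cells.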
# Chain of Epidermal growth factor receptor (Homo sapiens), P00533 [T790M] (P00533 whole entry T790M): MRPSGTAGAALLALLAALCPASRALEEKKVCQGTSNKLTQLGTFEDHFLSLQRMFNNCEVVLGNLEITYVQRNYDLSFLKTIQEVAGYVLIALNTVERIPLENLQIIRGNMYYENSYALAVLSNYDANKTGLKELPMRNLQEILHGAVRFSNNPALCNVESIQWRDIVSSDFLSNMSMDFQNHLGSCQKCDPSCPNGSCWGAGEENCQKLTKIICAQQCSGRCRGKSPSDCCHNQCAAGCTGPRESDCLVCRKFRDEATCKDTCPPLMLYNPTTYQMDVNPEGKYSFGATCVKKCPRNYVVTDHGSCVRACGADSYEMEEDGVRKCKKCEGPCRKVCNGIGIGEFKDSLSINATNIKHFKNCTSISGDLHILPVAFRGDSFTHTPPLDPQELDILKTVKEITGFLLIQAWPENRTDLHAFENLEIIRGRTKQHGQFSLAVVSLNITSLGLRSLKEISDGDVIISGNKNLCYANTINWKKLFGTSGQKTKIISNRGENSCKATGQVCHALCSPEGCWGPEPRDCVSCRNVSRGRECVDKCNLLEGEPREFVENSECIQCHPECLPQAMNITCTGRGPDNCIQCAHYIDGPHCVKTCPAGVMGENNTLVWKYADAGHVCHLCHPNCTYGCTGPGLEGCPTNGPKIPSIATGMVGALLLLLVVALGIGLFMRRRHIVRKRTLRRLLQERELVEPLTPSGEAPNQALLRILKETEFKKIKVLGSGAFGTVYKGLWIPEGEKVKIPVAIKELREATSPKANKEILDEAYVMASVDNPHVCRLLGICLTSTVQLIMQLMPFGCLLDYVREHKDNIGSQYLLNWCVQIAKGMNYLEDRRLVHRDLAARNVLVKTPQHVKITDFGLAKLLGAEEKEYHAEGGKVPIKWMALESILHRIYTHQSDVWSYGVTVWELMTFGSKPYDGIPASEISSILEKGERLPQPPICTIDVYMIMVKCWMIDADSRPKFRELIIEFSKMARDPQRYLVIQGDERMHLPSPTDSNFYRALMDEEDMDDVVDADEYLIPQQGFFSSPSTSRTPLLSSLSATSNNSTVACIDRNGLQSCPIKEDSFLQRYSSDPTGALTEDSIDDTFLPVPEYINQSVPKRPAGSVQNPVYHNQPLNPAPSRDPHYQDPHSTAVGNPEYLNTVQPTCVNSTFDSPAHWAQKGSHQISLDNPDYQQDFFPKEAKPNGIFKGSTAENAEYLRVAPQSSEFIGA
# T1 sequence (P00533 whole entry): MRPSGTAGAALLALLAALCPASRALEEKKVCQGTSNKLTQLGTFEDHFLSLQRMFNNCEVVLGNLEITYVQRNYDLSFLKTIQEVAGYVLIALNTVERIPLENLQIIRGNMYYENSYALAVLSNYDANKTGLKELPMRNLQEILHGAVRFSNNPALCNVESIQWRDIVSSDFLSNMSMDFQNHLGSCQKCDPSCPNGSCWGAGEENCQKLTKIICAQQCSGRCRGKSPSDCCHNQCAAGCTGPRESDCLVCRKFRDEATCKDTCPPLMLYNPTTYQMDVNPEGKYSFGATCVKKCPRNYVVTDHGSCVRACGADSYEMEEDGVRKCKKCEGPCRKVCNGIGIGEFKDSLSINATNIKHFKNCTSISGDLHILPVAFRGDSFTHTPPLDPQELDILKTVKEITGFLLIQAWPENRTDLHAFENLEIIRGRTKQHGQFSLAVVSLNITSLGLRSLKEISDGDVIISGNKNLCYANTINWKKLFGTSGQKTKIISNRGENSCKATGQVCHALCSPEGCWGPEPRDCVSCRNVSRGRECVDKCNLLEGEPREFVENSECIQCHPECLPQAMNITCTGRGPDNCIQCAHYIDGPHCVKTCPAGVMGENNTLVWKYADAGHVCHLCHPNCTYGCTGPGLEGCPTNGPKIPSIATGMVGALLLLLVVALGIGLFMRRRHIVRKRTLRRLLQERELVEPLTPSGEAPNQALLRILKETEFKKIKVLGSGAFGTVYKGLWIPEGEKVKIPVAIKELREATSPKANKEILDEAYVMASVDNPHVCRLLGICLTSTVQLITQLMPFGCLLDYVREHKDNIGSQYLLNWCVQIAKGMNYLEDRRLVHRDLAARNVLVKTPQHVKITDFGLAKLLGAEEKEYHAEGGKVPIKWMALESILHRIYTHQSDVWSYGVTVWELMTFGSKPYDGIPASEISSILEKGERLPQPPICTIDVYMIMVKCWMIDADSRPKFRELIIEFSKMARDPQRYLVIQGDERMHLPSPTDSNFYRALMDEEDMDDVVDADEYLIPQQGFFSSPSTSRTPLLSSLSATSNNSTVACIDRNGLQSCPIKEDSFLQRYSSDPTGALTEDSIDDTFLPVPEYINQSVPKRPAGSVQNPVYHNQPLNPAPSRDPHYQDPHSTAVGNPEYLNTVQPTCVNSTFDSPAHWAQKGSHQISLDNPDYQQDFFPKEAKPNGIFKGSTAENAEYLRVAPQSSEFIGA
# T2 sequence (P04626 whole entry, the tested form may be a part): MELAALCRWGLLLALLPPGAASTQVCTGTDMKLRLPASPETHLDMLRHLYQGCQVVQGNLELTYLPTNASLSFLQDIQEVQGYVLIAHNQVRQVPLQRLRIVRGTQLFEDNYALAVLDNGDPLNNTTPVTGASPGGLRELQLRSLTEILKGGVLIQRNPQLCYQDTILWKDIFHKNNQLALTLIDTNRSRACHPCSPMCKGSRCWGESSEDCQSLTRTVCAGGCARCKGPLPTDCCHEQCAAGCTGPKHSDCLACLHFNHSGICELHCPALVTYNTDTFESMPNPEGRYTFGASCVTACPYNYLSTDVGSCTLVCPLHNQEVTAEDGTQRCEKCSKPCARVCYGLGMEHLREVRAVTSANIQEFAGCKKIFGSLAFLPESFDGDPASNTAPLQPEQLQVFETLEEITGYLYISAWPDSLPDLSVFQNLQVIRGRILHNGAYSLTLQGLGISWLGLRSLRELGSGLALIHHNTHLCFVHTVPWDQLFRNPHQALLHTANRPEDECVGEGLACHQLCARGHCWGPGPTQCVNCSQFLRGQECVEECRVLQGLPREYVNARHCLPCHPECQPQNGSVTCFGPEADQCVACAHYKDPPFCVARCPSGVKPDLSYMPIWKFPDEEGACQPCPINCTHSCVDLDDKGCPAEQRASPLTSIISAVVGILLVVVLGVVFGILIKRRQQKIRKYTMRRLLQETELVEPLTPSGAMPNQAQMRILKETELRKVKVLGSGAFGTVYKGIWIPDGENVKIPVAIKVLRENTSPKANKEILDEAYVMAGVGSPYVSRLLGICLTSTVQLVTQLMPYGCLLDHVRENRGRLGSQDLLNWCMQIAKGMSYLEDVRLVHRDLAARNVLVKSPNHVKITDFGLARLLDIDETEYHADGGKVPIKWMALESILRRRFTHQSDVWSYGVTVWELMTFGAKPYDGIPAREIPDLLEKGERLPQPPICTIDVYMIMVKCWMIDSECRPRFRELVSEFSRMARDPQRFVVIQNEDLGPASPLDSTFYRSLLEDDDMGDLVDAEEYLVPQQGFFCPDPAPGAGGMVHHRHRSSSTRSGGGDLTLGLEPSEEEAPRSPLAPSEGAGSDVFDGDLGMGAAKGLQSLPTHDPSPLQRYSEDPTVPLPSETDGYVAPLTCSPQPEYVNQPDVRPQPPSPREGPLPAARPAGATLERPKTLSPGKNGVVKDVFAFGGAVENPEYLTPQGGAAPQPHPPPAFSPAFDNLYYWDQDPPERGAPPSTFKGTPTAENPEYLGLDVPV
SMILES,IC50 (MDA-MB-361 [1]),IC50 (A-431),IC50 (SK-BR-3),IC50 (NCI-H1975 [4]),IC50 [7],IC50 [8],also measured
CCOC(=O)Nc1ccc(-c2cc3c(Nc4ccc(Oc5cccc(C(F)(F)F)c5)c(Cl)c4)ncnc3s2)cc1,> 20 µM,17 µM,–,–,–,–,–
CC(C)/C=C/C(=O)Nc1ccc(-c2cc3c(Nc4ccc(Oc5cccc(C(F)(F)F)c5)c(Cl)c4)ncnc3s2)cc1,> 20 µM,0.23 µM,–,–,–,–,–
Nc1ccc(-c2cc3c(Nc4ccc(Oc5cccc(C(F)(F)F)c5)c(Cl)c4)ncnc3s2)cc1,5.85 µM,11.4 µM,6 µM,13.9 µM,0.0214 µM,1.5 µM,inhibition [2]: Active; inhibition [3]: Active; inhibition [5]: Active; inhibition [6]: Dose-dependent effect
O=C(O)/C=C\C(=O)Nc1ccc(-c2cc3c(Nc4ccc(Oc5cccc(C(F)(F)F)c5)c(Cl)c4)ncnc3s2)cc1,> 20 µM,> 20 µM,–,–,–,–,–
CS(=O)(=O)CCNCc1ccc(-c2ccc3ncnc(Nc4ccc(OCc5cccc(F)c5)c(Cl)c4)c3c2)o1,13.7 µM,1.69 µM,0.17 µM,11.5 µM,–,–,–
O=C(Nc1ccc(-c2cc3c(Nc4ccc(Oc5cccc(C(F)(F)F)c5)c(Cl)c4)ncnc3s2)cc1)NC1CC1,3.83 µM,2.34 µM,–,–,0.112 µM,37.1 µM,–
O=[N+]([O-])c1ccc(-c2cc3c(Nc4ccc(Oc5cccc(C(F)(F)F)c5)c(Cl)c4)ncnc3s2)cc1,3.65 µM,1.72 µM,–,–,–,–,–
O=[N+]([O-])c1ccc(-c2cc3c(Nc4ccc5c(cnn5Cc5ccccc5)c4)ncnc3s2)cc1,> 20 µM,> 20 µM,–,–,–,–,–
O=[N+]([O-])c1ccc(-c2cc3c(NCc4ccccc4)ncnc3s2)cc1,> 20 µM,4.87 µM,–,–,–,–,–
CC(=O)Nc1ccc(-c2cc3c(Nc4ccc(Oc5cccc(C(F)(F)F)c5)c(Cl)c4)ncnc3s2)cc1,10.5 µM,10.5 µM,4.7 µM,12.7 µM,0.0477 µM,0.879 µM,inhibition [9]: Active; inhibition [10]: Active; inhibition [11]: Active
O=C(NCCN1CCOCC1)Nc1ccc(-c2cc3c(Nc4ccc(Oc5cccc(C(F)(F)F)c5)c(Cl)c4)ncnc3s2)cc1,3.5 µM,1.45 µM,4.83 µM,4.2 µM,0.0917 µM,1.2 µM,inhibition [12]: Dose-dependent effect; inhibition [13]: Dose-dependent effect; inhibition [14]: Active; inhibition [15]: Dose-dependent effect; inhibition [16]: Active; inhibition [17]: Active; Activity (NCI-H1975 [18]): Active; inhibition [19]: Active; inhibition [20]: Active; inhibition [6]: Dose-dependent effect; inhibition [21]: Active; inhibition [22]: Active; Activity (MDA-MB-361 [23]): Dose-dependent effect; Activity (NCI-H1975 [24]): Active
CS(=O)(=O)Nc1ccc(-c2cc3c(Nc4ccc(Oc5cccc(C(F)(F)F)c5)c(Cl)c4)ncnc3s2)cc1,9.86 µM,5.25 µM,–,–,–,19.2 µM,–
Nc1ccc(-c2cc3c(NCc4ccccc4)ncnc3s2)cc1,> 20 µM,> 20 µM,–,–,–,–,–
